Laboratory results published in ChEMBL document CHEMBL4049439, “Synthesis and Characterization of Tetrahydropyran-Based Bacterial Topoisomerase Inhibitors with Antibacterial Activity against Gram-Negative Bacteria” (J Med Chem, 2017).
Values after ≈ are worked out from the molar mass of the structure shown. Active and inactive are the calls of the source. The calls are words filed in the database; no cut-off is given here.

Tests used:
[1] = Inhibition of wild-type Acinetobacter baumannii DNA topoisomerase-4 mediated supercoiled pBR322 DNA relaxation by ethidium bromide based agarose gel electrophoresis
[2] = Inhibition of wild-type Escherichia coli DNA topoisomerase-4 mediated supercoiled pBR322 DNA relaxation by ethidium bromide based agarose gel electrophoresis
Staphylococcus aureus [3] = assay: Antibacterial activity against Staphylococcus aureus ATCC 29213 by CLSI broth microdilution method; type: functional
Escherichia coli = assay: Antibacterial activity against wild-type Escherichia coli ATCC 25922 by CLSI broth microdilution method; type: functional
Acinetobacter baumannii = assay: Antibacterial activity against fluoroquinolone-resistant Acinetobacter baumannii T6474 by CLSI broth microdilution method; type: functional
Pseudomonas aeruginosa = assay: Antibacterial activity against Pseudomonas aeruginosa ATCC 27853 by CLSI broth microdilution method; type: functional
[4] = Inhibition of wild-type Escherichia coli DNA gyrase supercoiling activity using relaxed pBR322 DNA as substrate by ethidium bromide based agarose gel electrophoresis
[5] = Inhibition of wild-type Acinetobacter baumannii DNA gyrase supercoiling activity using relaxed pBR322 DNA as substrate by ethidium bromide based agarose gel electrophoresis
[6] = Inhibition of wild-type Pseudomonas aeruginosa DNA gyrase supercoiling activity using relaxed pBR322 DNA as substrate by ethidium bromide based agarose gel electrophoresis
[7] = Inhibition of wild-type Pseudomonas aeruginosa DNA topoisomerase-4 mediated supercoiled pBR322 DNA relaxation by ethidium bromide based agarose gel electrophoresis
[8] = Lipophilicity, log D of the compound at pH 7.4; type: physicochemical; conditions: buffer
Rattus norvegicus [9] = assay: Dose normalized AUC in Wistar rat at 1 mg/kg, iv by LC-MS/MS analysis; type: ADME, organism-based; conditions: in vivo
[10] = Fraction unbound in Wistar rat plasma at 1 mg/kg, iv by rapid equilibrium dialysis; type: ADME, organism-based
In short: (§1)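 Rats dosed iv at 10 mg/kg or 1 mg/kg. Dose-normalized AUC (μg·h/(mL·dose)) and its unbound counterpart derived via fraction unbound. Clearance, unbound clearance, Vdss and half-life also derived.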

Rattus norvegicus [11] = assay: Dose normalized unbound AUC in Wistar rat at 1 mg/kg, iv by LC-MS/MS analysis; type: ADME, organism-based; conditions: in vivo; in short: as §1
[12] = Clearance in Wistar rat at 1 mg/kg, iv by LC-MS/MS analysis; type: ADME, organism-based; conditions: in vivo; in short: as §1
Rattus norvegicus [13] = assay: Unbound clearance in Wistar rat at 1 mg/kg, iv by LC-MS/MS analysis; type: ADME, organism-based; conditions: in vivo; in short: as §1
[14] = Volume of distribution at steady state in Wistar rat at 1 mg/kg, iv by LC-MS/MS analysis; type: ADME, organism-based; conditions: in vivo, read-out: Vdss
In short: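 Rats received a single intravenous dose of 10 or 1 mg/kg depending on the compound. Clearance, unbound clearance, Vdss, terminal half-life and dose-normalized AUC were derived from plasma exposure, with unbound fraction (fu) reported for this species.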

[15] = Terminal half-life in Wistar rat at 1 mg/kg, iv by LC-MS/MS analysis; type: ADME, organism-based; conditions: in vivo, read-out: beta t1/2 (converted); in short: as §1
hERG (KCNH2) [16] = biological target: T1, hERG (KCNH2) (Homo sapiens, UniProt Q12809); assay: Inhibition of human ERG assessed as reduction of K+ current at 30 uM
In short: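 hERG K+ channel current reduction measured at 30 μM compound concentration.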

[17] = biological target: Voltage-gated inwardly rectifying potassium channel KCNH2 (Homo sapiens, UniProt Q12809); assay: (§2) Inhibition of human ERG assessed as reduction of K+ current
hERG (KCNH2) [18] = biological target: T1, hERG (KCNH2); assay: as §2; conditions: human
[19] = Cardiotoxicity against human induced pluripotent stem cell-derived cardiomyocytes assessed as free drug concentration causing inhibition of spontaneous rhythm after 5 to 60 mins by Fluo-4 dye based fluorescence assay; type: toxicity; conditions: cardiac muscle cell
In short: (§3)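 Spontaneous beating rhythm of human iPSC-derived cardiomyocytes monitored. Reported value is the lowest active concentration, free or total. Free/total conversion corrected for 20% serum in the test solution.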

[20] = Cardiotoxicity against human induced pluripotent stem cell-derived cardiomyocytes assessed as total drug concentration causing effect on spontaneous rhythm after 5 to 60 mins by Fluo-4 dye based fluorescence assay; type: toxicity; conditions: cardiac muscle cell; in short: as §3
Cavia porcellus [21] = assay: (§4) Cardiotoxicity in Dunkin-Hartley guinea pig assessed as free plasma concentration causing effect on QT interval administered as iv at 3 mg/kg for first 20 mins of infusion followed by 10 mg/kg for second 20 mins of infusion followed by 30 mg/kg for third 20 mins of infusion by LC-MS/MS analysis; type: toxicity, organism-based; conditions: in vivo
In short: (§5)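 Anesthetized guinea pigs received 3, 10 and 30 mg/kg iv over three consecutive 20 min periods. MAP, HR and ECG intervals (PR, QRS, RR, QT) recorded continuously. Blood drawn at the end of each period for drug levels. Value is the lowest plasma concentration differing from vehicle-treated animals. Free level uses unbound fraction from rapid equilibrium dialysis of guinea pig plasma.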

Cavia porcellus [22] = assay: Cardiotoxicity in Dunkin-Hartley guinea pig assessed as free plasma concentration causing effect on heart rate administered as iv at 3 mg/kg for first 20 mins of infusion followed by 10 mg/kg for second 20 mins of infusion followed by 30 mg/kg for third 20 mins of infusion by LC-MS/MS analysis; type: toxicity, organism-based; conditions: in vivo; in short: as §5
Cavia porcellus [23] = assay: as §4, with “mean arterial pressure” for “QT interval”; type: toxicity, organism-based; conditions: in vivo; in short: as §5
Cavia porcellus [24] = assay: Cardiotoxicity in Dunkin-Hartley guinea pig assessed as free plasma concentration causing effect on QRS interval administered as iv at 3 mg/kg for first 20 mins of infusion followed by 10 mg/kg for second 20 mins of infusion followed by 30 mg/kg for third 20 mins of infusion by LC-MS/MS analysis; type: toxicity, organism-based; conditions: in vivo; in short: as §5
Cavia porcellus [25] = assay: Cardiotoxicity in Dunkin-Hartley guinea pig assessed as free plasma concentration causing effect on PR interval administered as iv at 3 mg/kg for first 20 mins of infusion followed by 10 mg/kg for second 20 mins of infusion followed by 30 mg/kg for third 20 mins of infusion by LC-MS/MS analysis; type: toxicity, organism-based; conditions: in vivo; in short: as §5
[26] = Fraction unbound in Dunkin-Hartley guinea pig plasma administered as iv at 3 mg/kg for first 20 mins of infusion followed by 10 mg/kg for second 20 mins of infusion followed by 30 mg/kg for third 20 mins of infusion by rapid equilibrium dialysis; type: ADME, organism-based, Cavia porcellus
Mus musculus [27] = assay: Dose normalized AUC in NMRI mouse at 10 mg/kg, iv by LC-MS/MS analysis; type: ADME, organism-based; conditions: in vivo
[28] = Fraction unbound in NMRI mouse at 10 mg/kg, iv by rapid equilibrium dialysis; type: ADME, organism-based; conditions: plasma
In short: (§6)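 Mice dosed iv at 10 mg/kg or sc at 120 mg/kg. AUC normalized to dose (μg·h/(mL·dose)). Unbound AUC derived using fraction unbound. Clearance, Vdss and terminal half-life also derived.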

Mus musculus [29] = assay: Dose normalized unbound AUC in NMRI mouse at 10 mg/kg, iv by LC-MS/MS analysis; type: ADME, organism-based; conditions: in vivo; in short: as §6
[30] = Volume of distribution at steady state in NMRI mouse at 10 mg/kg, iv by LC-MS/MS analysis; type: ADME, organism-based; conditions: in vivo, read-out: Vdss
In short: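 Mice received a single dose of 10 mg/kg intravenously, or 120 mg/kg subcutaneously for one compound. Clearance, Vdss, half-life, unbound fraction and dose-normalized AUC were derived from plasma exposure.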

[31] = Terminal half-life in NMRI mouse at 10 mg/kg, iv by LC-MS/MS analysis; type: ADME, organism-based; conditions: in vivo, read-out: beta t1/2 (converted); in short: as §6
Staphylococcus aureus [32] = assay: Antibacterial activity against methicillin-sensitive Staphylococcus aureus A-1178 by CLSI broth microdilution method; type: functional
Staphylococcus aureus [33] = assay: Antibacterial activity against methicillin-sensitive Staphylococcus aureus A-1178 infected in cyclophosphamide-induced neutropenic NMRI mouse model assessed as log reduction in colony forming units in thighs at 40 mg/kg, sc treated 2 hrs post infection measured 22 hrs post dose; type: functional
In short: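 Neutropenic mouse thigh model infected with a methicillin-sensitive S. aureus strain, subcutaneous dosing. Thigh CFU measured 24 h post-infection (22 h post-treatment). Net log reduction given against CFU at treatment start.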

Staphylococcus aureus [34] = assay: Antibacterial activity against methicillin/quinolone-resistant Staphylococcus aureus A-1171 by CLSI broth microdilution method; type: functional
Staphylococcus aureus [35] = assay: Antibacterial activity against methicillin/quinolone-resistant Staphylococcus aureus A-1171 infected in cyclophosphamide-induced neutropenic NMRI mouse model assessed as log reduction in colony forming units in thighs at 40 mg/kg, sc treated 2 hrs post infection measured 22 hrs post dose; type: functional
In short: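 Neutropenic murine thigh infection with MRSA. A single subcutaneous dose of 40 mg/kg was given. Thigh CFU were counted 24 h postinfection (22 h post-treatment). The net change in bacterial load is given in log units relative to CFU at the start of treatment.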

Klebsiella pneumoniae [36] = assay: Antibacterial activity against Klebsiella pneumoniae ATCC 43816 by CLSI broth microdilution method; type: functional
Klebsiella pneumoniae [37] = assay: Antibacterial activity against Klebsiella pneumoniae ATCC 43816 infected in cyclophosphamide-induced neutropenic NMRI mouse model assessed as reduction in colony forming units in thighs at 30 mg/kg, sc treated 2 hrs post infection measured 5.5 hrs post dose; type: functional, organism-based
In short: (§7)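 Neutropenic murine thigh infection with a K. pneumoniae strain, single subcutaneous dose. Thigh CFU read 7.5 h post-infection (5.5 h after treatment, covering the dosing interval). Net log change computed against CFU at start of treatment.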

Klebsiella pneumoniae [38] = assay: Antibacterial activity against Klebsiella pneumoniae ATCC 43816 infected in cyclophosphamide-induced neutropenic NMRI mouse model assessed as log reduction in colony forming units in thighs at 90 mg/kg, sc treated 2 hrs post infection measured 5.5 hrs post dose; type: functional; in short: as §7

T1 sequence (Q12809 whole entry): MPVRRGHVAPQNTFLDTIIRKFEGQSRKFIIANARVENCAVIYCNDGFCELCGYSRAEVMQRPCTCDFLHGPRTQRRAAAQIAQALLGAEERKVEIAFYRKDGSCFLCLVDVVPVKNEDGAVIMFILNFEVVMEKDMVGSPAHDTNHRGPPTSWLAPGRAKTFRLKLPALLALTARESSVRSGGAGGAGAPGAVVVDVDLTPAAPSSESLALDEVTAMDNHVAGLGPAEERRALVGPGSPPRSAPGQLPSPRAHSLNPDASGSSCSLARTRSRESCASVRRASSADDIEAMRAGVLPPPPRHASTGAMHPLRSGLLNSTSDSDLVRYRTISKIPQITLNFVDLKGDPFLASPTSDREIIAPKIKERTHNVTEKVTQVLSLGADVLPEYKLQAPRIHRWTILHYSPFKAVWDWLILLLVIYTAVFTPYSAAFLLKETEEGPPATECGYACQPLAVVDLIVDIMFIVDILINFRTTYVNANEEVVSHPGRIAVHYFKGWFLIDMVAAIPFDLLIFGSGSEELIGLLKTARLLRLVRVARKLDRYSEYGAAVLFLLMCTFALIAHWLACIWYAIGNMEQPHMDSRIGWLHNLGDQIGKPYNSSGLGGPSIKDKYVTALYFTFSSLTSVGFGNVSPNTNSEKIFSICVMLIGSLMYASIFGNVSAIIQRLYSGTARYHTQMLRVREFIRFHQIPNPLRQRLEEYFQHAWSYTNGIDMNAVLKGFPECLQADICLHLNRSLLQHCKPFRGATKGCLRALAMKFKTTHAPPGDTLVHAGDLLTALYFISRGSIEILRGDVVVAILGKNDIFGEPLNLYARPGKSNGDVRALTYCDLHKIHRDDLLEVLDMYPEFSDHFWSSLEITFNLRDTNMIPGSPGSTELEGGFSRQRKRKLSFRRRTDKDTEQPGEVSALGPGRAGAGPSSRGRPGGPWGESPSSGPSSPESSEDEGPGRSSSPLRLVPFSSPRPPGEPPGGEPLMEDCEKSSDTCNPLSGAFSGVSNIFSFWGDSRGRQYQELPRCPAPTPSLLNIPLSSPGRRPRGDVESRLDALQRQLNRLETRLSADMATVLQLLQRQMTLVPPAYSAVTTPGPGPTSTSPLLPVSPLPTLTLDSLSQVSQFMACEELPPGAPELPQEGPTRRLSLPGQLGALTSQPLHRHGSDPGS
Chain of Voltage-gated inwardly rectifying potassium channel KCNH2 (Q12809 whole entry): as above

COc1ccc2ccc(=O)n(C[C@H](O)[C@@H]3CC[C@@H](NCc4ccc5c(n4)NC(=O)CO5)CO3)c2n1
IC50 [1]: 125 nM
IC50 [2]: 30 nM
MIC (Staphylococcus aureus [3]): ≤ 0.03 µg/mL
MIC (Escherichia coli): 0.5 µg/mL (≈ 1.04 µM)
MIC (Acinetobacter baumannii): ≤ 0.03 µg/mL
MIC (Pseudomonas aeruginosa): 8 µg/mL (≈ 16.6 µM)
IC50 [4]: 125 nM
IC50 [5]: 125 nM
IC50 [6]: 125 nM
IC50 [7]: 30 nM
logD [8]: 2
AUC/dose (Rattus norvegicus [9]): 378 ng·h/mL
fraction unbound [10]: 0.167
fAUC/dose (Rattus norvegicus [11]): 63 µg·h/mL
clearance [12]: 44 mL/min/kg
CL free (Rattus norvegicus [13]): 263 mL/min/kg
Vd [14]: 2.5 L/kg
half-life [15]: 1 h
inhibition at 30 µM (hERG (KCNH2) [16]): 71%
IC50 [17]: 15000 nM
IC20 (hERG (KCNH2) [18]): 3700 nM
Drug uptake(free) [19]: 0.86 µM
Drug uptake [20]: 1.4 µM
Cp(f) (Cavia porcellus [21]): 1.5 µM
Cp(f) (Cavia porcellus [22]): 6 µM
Cp(f) (Cavia porcellus [23]): 21 µM
Cp(f) (Cavia porcellus [24]): 21 µM
Cp(f) (Cavia porcellus [25]): > 21 µM
fraction unbound at 20 min [26]: 0.43

COc1ccc2ncc(F)c(CC(N)[C@@H]3CC[C@@H](NCc4ccc5c(n4)NC(=O)CO5)CO3)c2n1 (mixture of isomers)
IC50 [1]: 30 nM
IC50 [2]: 30 nM
MIC (Staphylococcus aureus [3]): 0.03 µg/mL
MIC (Escherichia coli): 0.25 µg/mL
MIC (Acinetobacter baumannii): 0.25 µg/mL
MIC (Pseudomonas aeruginosa): 4 µg/mL
IC50 [4]: 125 nM
IC50 [5]: 125 nM
IC50 [6]: 30 nM
IC50 [7]: 30 nM
AUC/dose (Mus musculus [27]): 260 ng·h/mL
fraction unbound [28]: 0.154
fAUC/dose (Mus musculus [29]): 40 µg·h/mL
Vd [30]: 6 L/kg
half-life [31]: 1.2 h
MIC (Staphylococcus aureus [32]): 0.06 µg/mL
Activity (Staphylococcus aureus [33]): 2 log10CFU
MIC (Staphylococcus aureus [34]): 0.03 µg/mL
Activity (Staphylococcus aureus [35]): 1 log10CFU
MIC (Klebsiella pneumoniae [36]): 0.125 µg/mL
Activity (Klebsiella pneumoniae [37]): inactive
Activity (Klebsiella pneumoniae [38]): 1 log10CFU
